Test results reported in ChEMBL document CHEMBL1122233, “Antihypertensive 9-substituted 1-oxa-4,9-diazaspiro[5.5]undecan-3-ones” (J Med Chem, 1983).

Columns and labels:
Rattus norvegicus [1] = assay: Percentage fall in systolic blood pressure after 2 hr at 25 mg/kg given perorally; format: functional, Artery; settings: route oral
Procedure, shortened: (§1)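 Male Okamoto-Aoki spontaneously hypertensive rats, trained, in groups of four matched for mean systolic pressure; five treated groups and one vehicle control run concurrently. Oral dosing in water (solution or suspension, 0.1 mL/10 g) on two consecutive mornings. On day 2, rats were restrained at 30.0 ± 1.0 °C and tail-cuff systolic pressure recorded at 1–4 h; percent fall versus control, 1-tail t test, p ≤ 0.05.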

Rattus norvegicus [2] = assay: Percentage fall in systolic blood pressure after 4 hr at 25 mg/kg given perorally; format: functional, Artery; settings: route oral; procedure, shortened: as §1
Rattus norvegicus [3] = assay: (§2) Percentage fall in systolic blood pressure after 2 hr at 12.5 mg/kg given perorally; format: functional, Artery; settings: route oral; procedure, shortened: as §1
Rattus norvegicus [4] = assay: (§3) Percentage fall in systolic blood pressure after 1 hr at 12.5 mg/kg given perorally; format: functional, Artery; settings: route oral
Procedure, shortened: (§4)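 Male Okamoto-Aoki SHR, four per group, with a concurrent vehicle control group. Oral dosing in water (0.1 mL/10 g) on two consecutive mornings. After the day-2 dose, rats were restrained in a 30 °C chamber. Tail-cuff systolic pressure was taken at 1-4 h from four traces per rat. Result is % decrease versus control mean, by 1-tailed t test, p ≤ 0.05.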

Rattus norvegicus [5] = assay: Percentage fall in systolic blood pressure after 4 hr at 12.5 mg/kg given perorally; format: functional, Artery; settings: route oral; procedure, shortened: as §1
Rattus norvegicus [6] = assay: Percentage fall in systolic blood pressure after 3 hr at 25 mg/kg given perorally; format: functional, Artery; settings: route oral; procedure, shortened: as §1
Rattus norvegicus [7] = assay: (§5) Percentage fall in systolic blood pressure after 2 hours at 50 mg/kg given perorally; format: functional, organism-based; set-up: dose 50 mg/kg; settings: Artery; procedure, shortened: as §1
Rattus norvegicus [8] = assay: (§6) Percentage fall in systolic blood pressure after 3 hours at 50 mg/kg given perorally; format: functional, organism-based; set-up: dose 50 mg/kg; settings: Artery; procedure, shortened: as §1
Rattus norvegicus [9] = assay: (§7) Percentage fall in systolic blood pressure after 1 hr at 50 mg/kg given perorally; format: functional, organism-based; set-up: dose 50 mg/kg; settings: Artery; procedure, shortened: as §1
Rattus norvegicus [10] = assay: (§8) Percentage fall in systolic blood pressure after 4 hours at 50 mg/kg given perorally; format: functional, organism-based; set-up: dose 50 mg/kg; settings: Artery; procedure, shortened: as §1
Rattus norvegicus [11] = assay: as §5; format: functional, Artery; settings: route oral; procedure, shortened: as §4
Rattus norvegicus [12] = assay: Percentage fall in systolic blood pressure after 3 hours at 12.5 mg/kg given perorally; format: functional, organism-based; set-up: dose 12.5 mg/kg; settings: Artery; procedure, shortened: as §4
Rattus norvegicus [13] = assay: Percentage fall in systolic blood pressure after 2 hours at 12.5 mg/kg given perorally; format: functional, Artery; settings: route oral; procedure, shortened: as §4
Rattus norvegicus [14] = assay: as §6; format: functional, Artery; settings: route oral; procedure, shortened: as §4
Rattus norvegicus [15] = assay: Percentage fall in systolic blood pressure after 4 hours at 12.5 mg/kg given perorally; format: functional, organism-based; set-up: dose 12.5 mg/kg; settings: Artery; procedure, shortened: as §4
Rattus norvegicus [16] = assay: as §7; format: functional, Artery; settings: route oral; procedure, shortened: as §4
Rattus norvegicus [17] = assay: as §8; format: functional, Artery; settings: route oral; procedure, shortened: as §4
Rattus norvegicus [18] = assay: Percentage fall in systolic blood pressure after 3 hr at 12.5 mg/kg given perorally; format: functional, organism-based; set-up: dose 12.5 mg/kg; settings: Artery; procedure, shortened: as §1
Rattus norvegicus [19] = assay: Percentage fall in systolic blood pressure after 1 hr at 25 mg/kg given perorally; format: functional, Artery; settings: route oral; procedure, shortened: as §1
Rattus norvegicus [20] = assay: as §2; format: functional, organism-based; set-up: dose 12.5 mg/kg; settings: Artery; procedure, shortened: as §1
Rattus norvegicus [21] = assay: as §3; format: functional, organism-based; set-up: dose 12.5 mg/kg; settings: Artery; procedure, shortened: as §1
Rattus norvegicus [22] = assay: as §6; format: functional, organism-based; set-up: dose 50 mg/kg; settings: Artery; procedure, shortened: as §4; remark: listed apart in the source
Rattus norvegicus [23] = assay: as §5; format: functional, organism-based; set-up: dose 50 mg/kg; settings: Artery; procedure, shortened: as §4; remark: listed apart in the source

CN1CC2(CCN(CC(O)C3COc4ccccc4O3)CC2)OCC1=O (stereo in doubt; 61)
Decrease in SBP (Rattus norvegicus [1]; 25 mg/kg): 36%
Decrease in SBP (Rattus norvegicus [2]): 40%
Decrease in SBP (Rattus norvegicus [3]): 22%
Decrease in SBP (Rattus norvegicus [4]): 25%
Decrease in SBP (Rattus norvegicus [5]): 19%
Decrease in SBP (Rattus norvegicus [6]; 25 mg/kg): 40%

O=C1COC2(CCN(CC(O)C3COc4ccccc4O3)CC2)C(c2ccccc2)N1 (stereo not given)
Decrease in SBP (Rattus norvegicus [7]): Not significant
Decrease in SBP (Rattus norvegicus [8]): Not significant
Decrease in SBP (Rattus norvegicus [9]): Not significant
Decrease in SBP (Rattus norvegicus [10]): Not significant

CCC1NC(=O)COC12CCN(CCc1c[nH]c3ccccc13)CC2 (stereo not given)
Decrease in SBP (Rattus norvegicus [11]): 54%
Decrease in SBP (Rattus norvegicus [12]): Not significant
Decrease in SBP (Rattus norvegicus [13]): 25%
Decrease in SBP (Rattus norvegicus [14]): 41%
Decrease in SBP (Rattus norvegicus [15]): Not significant
Decrease in SBP (Rattus norvegicus [4]): 21%
Decrease in SBP (Rattus norvegicus [16]): 40%
Decrease in SBP (Rattus norvegicus [17]): 43%

O=C1COC2(CCN(CCCC(=O)c3ccc(F)cc3)CC2)CN1
Decrease in SBP (Rattus norvegicus [18]): Not significant
Decrease in SBP (Rattus norvegicus [1]): 33%
Decrease in SBP (Rattus norvegicus [19]): 50%
Decrease in SBP (Rattus norvegicus [2]): 30%
Decrease in SBP (Rattus norvegicus [20]): Not significant
Decrease in SBP (Rattus norvegicus [21]): Not significant
Decrease in SBP (Rattus norvegicus [5]): 18%
Decrease in SBP (Rattus norvegicus [6]): 29%

O=C1COC2(CCN(CC(O)c3ccccc3)CC2)CN1 (stereo not given)
Decrease in SBP (Rattus norvegicus [22]): Not significant
Decrease in SBP (Rattus norvegicus [9]): Not significant
Decrease in SBP (Rattus norvegicus [23]): Not significant
Decrease in SBP (Rattus norvegicus [10]): Not significant
